B1: tRNA (parent)
chain: GUUCCGUUGGCGUAAUGGUAACGCGUCUCCCUCCUAAGGAGAAGACUGCGGGUUCGAGUCCCGUACGGAACG

Variants at the floor of the assay were thinned out.

The variants in this series derive from B1. The series is described as follows: yeast fitness relative to wild type (ratio to wild type); higher = fitter; tRNA-Arg(CCU), competitive growth, 37 C, YPD. The gist of the method: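 Variants of the tRNA-Arg(CCU) gene were chemically synthesised with a 3% per-site mutation rate across 69 sites and placed at the native genomic locus in Saccharomyces cerevisiae. Six parallel replicates of the pooled strains were competed in YPD at 37°C for 24 hours, and gene amplicons from the start and end populations were read by 100-nucleotide paired-end sequencing. Darwinian fitness relative to wild type was derived from changes in genotype frequencies. Genotypes required ≥ 100 starting reads, and estimates < 0.5 were set to 0.5.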
Take G10U A20C C34A U53A U54G: the yeast fitness is at most 0.5.

For the variant C30A C61A, the yeast fitness amounted to 0.721.

Consider A21U A42G C60A, for which the yeast fitness is at most 0.5. With C4G U8G C60A U64A C66U, the yeast fitness was 0.711. As for C46G G52A C62U, the yeast fitness was found to be 0.639. For U3C C5U A21G C34G, the yeast fitness is at most 0.5.

Turning to A20U A40G G44C, the yeast fitness was at most 0.5. On to C5G C31U G58C C62A, for which the yeast fitness was at most 0.5.

With C4U A20C C27U A40C, the yeast fitness worked out at 0.605. Take U8G C31U A37G U54A C55A: the yeast fitness is at most 0.5. Consider A21U G23C G58U A65G G67A, for which the yeast fitness was at most 0.5. On to C11U A15G A45G, for which the yeast fitness was determined as 0.599.

Turning to U7A G9C G17C G48A G67A, the yeast fitness is at most 0.5. C11A C29A G56A C66G: the yeast fitness was at most 0.5.

For A36G U54C, the yeast fitness amounted to 0.906. U32C G39A A40U G63C: the yeast fitness was at most 0.5. With C27G C61A the figure was 0.582. For C4A G18A G44C C46U C49U G67A A70U, the yeast fitness was at most 0.5. G10A G17C C30G C33G G48A C61A A69U: the yeast fitness is at most 0.5. The figure for A14U G23A U28A C30A is at most 0.5. On to C29G C31A G67A, for which the yeast fitness came out at 0.56.

With A14U C22A A57C, the yeast fitness was at most 0.5.

For the variant A14U A36U, the yeast fitness was determined as 0.531. With C5G U13C C22G C29G A45C G68C A69G the figure was at most 0.5. The figure for C4U C22G C24U C62G is at most 0.5; for C11U U16C C27U C31A U35C C55G C66U it is at most 0.5. Take C24U C33A A40G: the yeast fitness turned out to be 0.513. Take A14C G39C: the yeast fitness came out at 0.575. Consider A21U C34G G39A A57G C61U, for which the yeast fitness was at most 0.5.

Take C5U G10C C34A A57U G67C: the yeast fitness was at most 0.5. With U19C C29G C33G G41C C66U, the yeast fitness was at most 0.5.

Turning to C5A A15G G18C C29A U54A A65C, the yeast fitness was at most 0.5. Regarding C4G A69U A70C, the yeast fitness came to 0.771. On to A15C C24U G44A C55G, for which the yeast fitness was at most 0.5.

Regarding G51U A57G, the yeast fitness was found to be 0.642. For the variant U2A U3G C11A U16C C22G A57C C62A, the yeast fitness amounted to 0.572. With C30U U47A U59A C60U C62G C66U, the yeast fitness is at most 0.5. U32A C33G C46U: the yeast fitness is at most 0.5.

For the variant U8A A37C A43U G63A, the yeast fitness was 0.561. Take G6A A15U C27A A65C A69C: the yeast fitness is at most 0.5. As for C11A A20U C27U U47C G50A, the yeast fitness is 0.618. On to A14C C27G A70U, for which the yeast fitness amounted to 0.54. Regarding U8C A20C G38A U53A, the yeast fitness is at most 0.5.

With U19A C24G C27U C30A G52C, the yeast fitness worked out at 0.571. Turning to C11A A14G C31G C34G, the yeast fitness is at most 0.5.

As for A21U A37U A65C, the yeast fitness worked out at 0.672. For the variant U3A C61U G67A, the yeast fitness was determined as 0.562. Regarding A20G A37U G48C, the yeast fitness was determined as 0.603. With G51U the figure was 0.843. Turning to C5G U13A A20G U35A A40G G63U, the yeast fitness is at most 0.5. For the variant C22U A37U G50C, the yeast fitness was determined as 0.634. A15U A20C G23A G50C G63A: the yeast fitness is at most 0.5.

Regarding G23C C29G C33U C46U C55U, the yeast fitness is at most 0.5. On to U19A C61A G68C, for which the yeast fitness turned out to be 0.648. With C5A A43G C55U C66G, the yeast fitness is at most 0.5. U3A A14G C24G A42C: the yeast fitness is 0.54.

As for U2A C5U U47A G52A, the yeast fitness is at most 0.5. The figure for A14C U16C C55U A70G is at most 0.5; for C11U C24G C29U G50A G58C G63A C66U it is at most 0.5. With A14G C61U A70U, the yeast fitness was 0.835. Take G18C A37G G51A C61U C66A: the yeast fitness was at most 0.5. With A42C A57U C61U the figure was at most 0.5.

For the variant U3C G12A C31G U59A, the yeast fitness was 0.537. Regarding C5U A37G A43C U59C C62U, the yeast fitness is at most 0.5.

Take C4A A36G C46G A57C: the yeast fitness was at most 0.5. In the case of A42U G50A G63C G67A, the yeast fitness is at most 0.5. With C29A A57U C62U, the yeast fitness was at most 0.5.

For the variant C29G C33G A43U, the yeast fitness is at most 0.5.

For the variant C4A C49U, the yeast fitness was found to be 0.877. For the variant G38C C62G, the yeast fitness was 0.63. Regarding C22G G68U, the yeast fitness turned out to be 0.865. The figure for U26A G41C C66A A70C is 0.663; for U2G U53A it is 0.532. With G17C A42U C62U the figure was 0.645. For the variant A15G C31U U47G G58C C62U, the yeast fitness is at most 0.5. On to A43U G50C, for which the yeast fitness turned out to be 0.812. In the case of A42C C49A G67C, the yeast fitness was at most 0.5.

Take C22U C33U A42U A69C: the yeast fitness is 0.629. As to G9A G25C C60G, the yeast fitness was at most 0.5. With C4U C11G C30G U47C the figure was at most 0.5; with C22A U28A G39C, at most 0.5; with U2C G38A A70G, 0.541. Regarding A37U A70G, the yeast fitness was 0.72. For C11G G68A A69G, the yeast fitness is at most 0.5. The figure for C4G A20U C60U A70U is 0.651; for A20U C30U G39C A45G G68A A69C it is at most 0.5. Consider A45G C66U A69C, for which the yeast fitness was determined as 0.598. The figure for G25C C34U C66U is at most 0.5; for C5G C34G C62G it is 0.59.

For G63A A65G A69U, the yeast fitness came out at 0.609.

As for U3A A21C, the yeast fitness turned out to be 0.768. With U2G G44C C60U A69G the figure was at most 0.5; with A20G C34U A40U A42U U64A, at most 0.5; with C11A C27A A69U, at most 0.5. For the variant A14C C31U A36U A69C, the yeast fitness is 0.624. With A42C A45C the figure was 0.854; with C5U U32G C33G C55U, 0.621; with U54A C55A C66G A70C, at most 0.5. With U7G A20C A42C the figure was at most 0.5. On to C31U C33G A65C G68A A69U, for which the yeast fitness is at most 0.5. For the variant A14C A20C U32C, the yeast fitness was at most 0.5. In the case of C5U A21C A42G C61G, the yeast fitness was at most 0.5. As for A45C G50A C60G A65G, the yeast fitness was at most 0.5.

With C11G U28A C66U A70U, the yeast fitness was at most 0.5.

In the case of A36G G67A, the yeast fitness came out at 0.864. As for G38A U53A, the yeast fitness came to 0.587. As to G23U C33G G58C, the yeast fitness was at most 0.5. For G41A A42C G50C A70G, the yeast fitness is 0.621. Consider G6A A70C, for which the yeast fitness came out at 0.863. The figure for G9A C24U U32G A65C C66G is at most 0.5; for A14G A15C U53G C60U it is at most 0.5. Regarding G6A C11G U35A A37U U53A A65G, the yeast fitness is at most 0.5.

For U2C A37U G52A, the yeast fitness was at most 0.5. As to A14U G18A A40G C62A, the yeast fitness was at most 0.5. On to G25A G41A A70C, for which the yeast fitness came out at 0.714. As for A14U C24U C33A G44C U47C U64G, the yeast fitness was at most 0.5. As for C11A U54A, the yeast fitness turned out to be 0.602.

For the variant A21C U26G U35A A40U, the yeast fitness was at most 0.5. Regarding U3C U19A A69U, the yeast fitness was determined as 0.865. Regarding A14G G23A C34A, the yeast fitness is at most 0.5. On to U3G U13C C22A, for which the yeast fitness worked out at 0.656.

As to U28C C30U, the yeast fitness came to 0.767. Regarding U2G C22U C24G A37U, the yeast fitness was at most 0.5. In the case of C4G C31G A40G C62A, the yeast fitness was at most 0.5. For A20U G38A A70G, the yeast fitness is 0.516. With G50A G51U, the yeast fitness is 0.664. For G6A A15C G51A A57U G68A, the yeast fitness was at most 0.5. As for A37G A40U G58C, the yeast fitness amounted to 0.729. As for U7C A43C, the yeast fitness was determined as 0.88. With C22A C31A the figure was 0.789; with C5A C31U G51C, 0.807. For the variant A14U G18A A21U A42G G68A, the yeast fitness is at most 0.5. With U2G A69U the figure was 0.743; with U3A C5A G6C A14C G48C C55U G63U, at most 0.5. With C29G C55U the figure was at most 0.5; with C4A G18A G44C C46U C49U, at most 0.5. For the variant A40U C55U G68A, the yeast fitness was at most 0.5.

Consider C30U U47A G67C, for which the yeast fitness came to 0.567. As to U35A A40U G41C C49A, the yeast fitness is at most 0.5. A40U C46U: the yeast fitness is 1.08.

Regarding A15C G39A C60G A70G, the yeast fitness is at most 0.5. With C5A G48C G51C U53A C66A, the yeast fitness turned out to be 0.559. For the variant U35A A57U A69U, the yeast fitness is at most 0.5.

Consider C22U C30U A37G G68A, for which the yeast fitness is at most 0.5. For the variant U47A C55G, the yeast fitness worked out at 0.684. For C4U G63U, the yeast fitness was 0.778. With C5U U26A C60G A70G the figure was at most 0.5; with C11A A15U A20C C34G A65C, at most 0.5.

As to U8A A40U A43U A65C, the yeast fitness was at most 0.5. For G9C A20C A45G C46G G50A, the yeast fitness was at most 0.5. As to C24A U26A A43U C55A C66U, the yeast fitness is at most 0.5. Regarding U19A A65G, the yeast fitness turned out to be 1.05. With C24A C29G C30G C49U the figure was at most 0.5; with C5G C27U C61G, at most 0.5; with C4U C29A C61G A70U, 0.588. In the case of A20C G39A U54A, the yeast fitness stood at 0.599. As for U3A A37G, the yeast fitness stood at 0.887. Take C4U G18A C22U A40C G68C: the yeast fitness was determined as 0.591. Take U2C G56A: the yeast fitness came out at 1.02. Take A37C C62U C66G: the yeast fitness was at most 0.5. With C4U G9A C22G A42U U64A G67A, the yeast fitness is 0.58. Regarding C11G C22A C31U A42G C66U, the yeast fitness is at most 0.5. For C24A C29G C60U, the yeast fitness is at most 0.5. The figure for A36C G56A is 0.61. In the case of C30G G51C, the yeast fitness was at most 0.5. As to A14G G44A A57U, the yeast fitness stood at 0.576. With U28A C55G C66U, the yeast fitness is at most 0.5.

Source of the values: the RNAGym collection of RNA variant scans (doi:10.1126/science.aae0568).
